This note sets out measurements from ChEMBL document CHEMBL4043101, “Potent haloperidol derivatives covalently binding to the dopamine D2 receptor” (Bioorg Med Chem, 2017).

For assay [1], the species on record is Homo sapiens. As to the kind of experiment: Selectivity index, ratio of Ki for human D2short receptor expressed in CHO cell membranes to Ki for human D2short receptor L2.64C mutant expressed in HEK293T cell membranes. It is filed as cell-based. In outline:
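Ratio of the D2short Ki from CHO membranes to the Ki measured at the transiently expressed L2.64C mutant in HEK 293T membranes. Both Ki values come from [3H]spiperone competition binding with Cheng-Prusoff conversion.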

Assay [2] is filed under the species Homo sapiens. As to the kind of experiment: Selectivity index, ratio of Ki for human D3 receptor expressed in CHO cell membranes to Ki for human D2short receptor expressed in CHO cell membranes. In kind it is cell-based. In outline:
(§1)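 Ratios of Ki values from [3H]spiperone competition binding on CHO membranes stably expressing human D2short, D3 or D4.4 receptors. The D3 and D4 Ki values are each divided by the D2short Ki.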

Assay [3] is described as follows: Displacement of [3H]spiperone from human dopamine D4.4 receptor expressed in CHO cell membranes by radioligand binding assay. The method in brief: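 Competition binding used membranes from CHO cells stably expressing human D4.4R, at 4-10 µg protein/tube, with [3H]spiperone final 0.15-0.30 nM (KD 0.14-0.25 nM, Bmax 1000-1700 […]). Nonspecific binding was defined with 10 µM haloperidol. Ki was obtained by sigmoid fit to IC50 and then Cheng-Prusoff. Each Ki is the mean of two independent experiments, each run in triplicate.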
On the technique in general: In a radioligand displacement assay an active substance lowers the binding of a labelled ligand.

Assay [4] is filed under the species Homo sapiens. As to the kind of experiment: Selectivity index, ratio of Ki for human dopamine D4.4 receptor expressed in CHO cell membranes to Ki for human D2short receptor expressed in CHO cell membranes. In kind it is cell-based. The method in brief:
as §1

For assay [5], the system named is D(2) dopamine receptor (Homo sapiens), P14416 [L94C]. As to the kind of experiment: Irreversible inhibition of [3H]spiperone binding to human D2short receptor L2.64C mutant expressed in HEK293T cell membranes at 1 uM incubated for 120 mins followed by compound wash out by radioligand depletion assay. The note with it: HEK-293T. The method in brief:
(§2)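 For screening, membranes from HEK 293T cells expressing the D2short L2.64C mutant (50 µg/mL protein) were preincubated with compound for 120 min at 37 °C in pH 7.4 Tris buffer. The reference, haloperidol, was used at 20 nM. Membranes were centrifuged and washed four times for 30 min each. Residual specific [3H]spiperone binding was normalized to nonspecific 0% and total 100%. Values are the mean of 2-4 experiments, each in quadruplicate, ±SD.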

For assay [6] the test system is unchanged. As to the kind of experiment: Irreversible inhibition of [3H]spiperone binding to human D2short receptor L2.64C mutant expressed in HEK293T cell membranes incubated for 120 mins followed by compound wash out by radioligand depletion assay. Conditions: HEK-293T. In outline:
as §2

The target in a further assay is D(3) dopamine receptor (Homo sapiens, UniProt P35462). Nature of the assay: Displacement of [3H]spiperone from human D3 receptor expressed in CHO cell membranes by radioligand binding assay.
D(3) dopamine receptor, sequence (P35462 whole entry): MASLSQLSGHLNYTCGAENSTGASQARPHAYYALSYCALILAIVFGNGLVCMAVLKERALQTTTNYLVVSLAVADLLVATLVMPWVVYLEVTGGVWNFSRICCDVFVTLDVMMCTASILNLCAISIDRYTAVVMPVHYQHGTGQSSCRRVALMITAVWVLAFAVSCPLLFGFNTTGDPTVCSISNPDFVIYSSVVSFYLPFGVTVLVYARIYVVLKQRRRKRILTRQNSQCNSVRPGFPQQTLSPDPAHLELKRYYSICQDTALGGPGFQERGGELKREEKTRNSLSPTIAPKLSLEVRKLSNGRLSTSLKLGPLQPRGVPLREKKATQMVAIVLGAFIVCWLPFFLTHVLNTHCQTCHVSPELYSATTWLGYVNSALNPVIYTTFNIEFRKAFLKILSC
A short description of assay [7]: Displacement of [3H]spiperone from human D2short receptor L2.64C mutant expressed in HEK293T cell membranes by radioligand binding assay. Conditions: hek-293t. The method in brief:
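Membranes from HEK 293T cells transiently transfected with the mutant receptor in pcDNA3.1 were used for competition binding against [3H]spiperone (81 Ci/mmol), final 0.15-0.30 nM. Nonspecific binding was defined with 10 µM haloperidol. Protein was measured by Lowry with a BSA standard. IC50 came from a sigmoid nonlinear fit and was converted to Ki by Cheng-Prusoff.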

In assay [8] the test system is D(2) dopamine receptor (Homo sapiens), P14416 [L94C]. Nature of the assay: Irreversible inhibition of [3H]spiperone binding to human D2short receptor L2.64C mutant expressed in HEK293T cell membranes at 10 uM incubated for 120 mins followed by compound wash out by radioligand depletion assay. The note with it: HEK-293T. The method in brief: as §2
D(2) dopamine receptor (Homo sapiens), P14416 [L94C], sequence (P14416 whole entry L94C): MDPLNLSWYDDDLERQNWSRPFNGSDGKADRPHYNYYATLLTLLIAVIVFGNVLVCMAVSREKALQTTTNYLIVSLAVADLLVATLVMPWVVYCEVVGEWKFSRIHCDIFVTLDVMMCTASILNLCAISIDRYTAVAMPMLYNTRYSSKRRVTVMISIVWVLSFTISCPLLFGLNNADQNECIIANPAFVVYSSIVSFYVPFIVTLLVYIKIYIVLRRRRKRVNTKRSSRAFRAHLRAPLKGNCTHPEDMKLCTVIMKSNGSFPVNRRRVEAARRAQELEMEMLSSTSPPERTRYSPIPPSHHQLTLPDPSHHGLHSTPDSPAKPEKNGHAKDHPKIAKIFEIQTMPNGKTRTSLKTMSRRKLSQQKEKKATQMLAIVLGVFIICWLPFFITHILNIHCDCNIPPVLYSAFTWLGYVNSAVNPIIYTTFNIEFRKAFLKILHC
For assay [9], the target named is T1, D(2) dopamine receptor (Homo sapiens, UniProt P14416). Nature of the assay: Displacement of [3H]spiperone from human D2long receptor expressed in CHO cell membranes by radioligand binding assay.
T1 sequence (P14416 whole entry): as the sequence (P14416 whole entry L94C) above, with C94L counted along it
The target in assay [10] is T1, D(2) dopamine receptor. As to the kind of experiment: Displacement of [3H]spiperone from human D2short receptor expressed in CHO cell membranes by radioligand binding assay.
Assay [11] concerns HEK-293T. As to the kind of experiment: Inhibition of [3H]spiperone binding to human D2short receptor L2.64C mutant expressed in HEK293T cell membranes at 2 and 5 uM incubated for 120 mins by radioligand depletion assay.
In assay [12] the test system is D(2) dopamine receptor (Homo sapiens), P14416 [L94C]. As to the kind of experiment: Irreversible inhibition of [3H]spiperone binding to human D2short receptor L2.64C mutant expressed in HEK293T cell membranes at 20 uM incubated for 120 mins followed by compound wash out by radioligand depletion assay. The note with it: HEK-293T. In outline: as §2
The subject of assay [13] is HEK-293T. Nature of the assay: Inhibition of [3H]spiperone binding to human D2short receptor L2.64C mutant expressed in HEK293T cell membranes at 2 and 5 uM incubated for 30 mins by radioligand depletion assay.
Assay [14] relates to D(2) dopamine receptor (Homo sapiens), P14416 [L94C]. As to the kind of experiment: Irreversible inhibition of [3H]spiperone binding to human D2short receptor L2.64C mutant expressed in HEK293T cell membranes assessed as covalent binding at 5 and 20 uM incubated for 120 mins followed by compound wash out by radioligand depletion assay. Also noted: scale not given: the % may be the effect or the level left. Conditions: HEK-293T. In outline:
as §2

For assay [15] the test system is unchanged. As to the kind of experiment: Irreversible inhibition of [3H]spiperone binding to human D2short receptor L2.64C mutant expressed in HEK293T cell membranes assessed as remaining [3H]spiperone binding at 5 and 20 uM incubated for 120 mins followed by compound wash out by radioligand depletion assay. The note with it: HEK-293T. The method in brief: as §2

For assay [16] the test system is unchanged. As to the kind of experiment: Irreversible inhibition of [3H]spiperone binding to human D2short receptor L2.64C mutant expressed in HEK293T cell membranes at 5 uM incubated for 120 mins followed by compound wash out by radioligand depletion assay. The note with it: HEK-293T. The method in brief: as §2
Assay [17] deals with HEK-293T. Nature of the assay: Inhibition of [3H]spiperone binding to human D2short receptor L2.64C mutant expressed in HEK293T cell membranes at 2 and 5 uM incubated for 240 mins by radioligand depletion assay.
For assay [18], the system named is HEK-293T. Nature of the assay: Inhibition of [3H]spiperone binding to human D2short receptor L2.64C mutant expressed in HEK293T cell membranes at 1 and 5 uM incubated for 240 mins by radioligand depletion assay. The note with it: in the assay text read “120 mins” for “240 mins”. In outline:
(§3)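 For kinetics, mutant receptor membranes from HEK 293T cells (50 µg/mL protein) were preincubated with compound at two concentrations for 15 to 240 min, at 37 °C, pH 7.4. The buffer was Tris/EDTA/MgCl2/bacitracin/trypsin inhibitor. Incubation was stopped by centrifugation, then membranes were washed four times (30 min resuspension each). Remaining specific [3H]spiperone binding was then measured, with 10 µM haloperidol defining nonspecific binding. Data were normalized to nonspecific 0% and total 100%.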

The test system of assay [19] is HEK-293T. As to the kind of experiment: Inhibition of [3H]spiperone binding to human D2short receptor L2.64C mutant expressed in HEK293T cell membranes at 1 and 5 uM incubated for 30 mins by radioligand depletion assay. The method in brief:
as §3

Each structure is given as a SMILES string.

By Ki is commonly meant a dissociation constant, usually derived from enzyme kinetics or from competition with a known ligand. The inhibition is how much of the control response was suppressed. In the case of `O=C(CCCN1CCC(O)(c2ccc(Cl)cc2)CC1)c1ccc(OCCSSCCO)cc1`, the Ratio Ki in the assay listed under Homo sapiens [1] stood at 0.22; in the assay filed under Homo sapiens [2] it was 1.9; in the assay listed under Homo sapiens [4], 13. Also, the Ki in [3] came to 970 nM; on D(3) dopamine receptor, 140 nM; in assay [7], 330 nM; at D(2) dopamine receptor [9], 240 nM; on D(2) dopamine receptor [10], 73 nM. The inhibition is 20% in assay [5], “Dose-dependent effect” in assay [6] and below 70% in assay [8].

For `O=C(NCCN1CCC(O)(c2ccc(Cl)cc2)CC1)NCCN1C(=O)C=CC1=O`, the Ratio Ki in the assay listed under Homo sapiens [1] was 1.7; in the assay listed under Homo sapiens [2], 0.46; in the assay listed under Homo sapiens [4] it was above 33. Moreover, the Ki was above 50000 nM in assay [3]; 690 nM on D(3) dopamine receptor; 860 nM in assay [7]; 2200 nM on D(2) dopamine receptor [9]; 1500 nM at D(2) dopamine receptor [10]. For the same molecule, the inhibition was above 90% in the assay with HEK-293T [11]; 70 to 95% in [12]; 70 to 85% in the assay on HEK-293T [13]; “Dose-dependent effect” in [6]; 60 to 85% in assay [16]. Also, the Activity in assay [14] is above 90%; in assay [15], 5%.

On to `COc1cc(CCN2CCC(O)(c3ccc(Cl)cc3)CC2)ccc1OCCCSSCCN`, for which the Ratio Ki came out at 1.1 in the assay listed under Homo sapiens [1], 0.63 in the assay filed under Homo sapiens [2] and 1.6 in the assay listed under Homo sapiens [4]. For the same molecule, the Ki was 1500 nM in assay [3]; 600 nM on D(3) dopamine receptor; 850 nM in assay [7]; 1000 nM at D(2) dopamine receptor [9]; 940 nM at D(2) dopamine receptor [10]. Further, the inhibition in assay [12] was 70 to 95%; in the assay on HEK-293T [17] it was 85%; with HEK-293T [13] it was 87%; in assay [6], “Dose-dependent effect”; in assay [16], 60 to 85%. Also, the figures for the Activity in [14] and in [15] were above 90% and 10%, respectively.

As to `[N-]=[N+]=NCCSSCCn1cc(C(=O)CCCN2CCC(O)(c3ccc(Cl)cc3)CC2)nn1`, the inhibition in the assay on HEK-293T [18] was 86%; in [5], 60 to 85%; in [6] it was “Dose-dependent effect”; with HEK-293T [19], 80%; in assay [16], 70 to 95%. The Ratio Ki in the assay filed under Homo sapiens [1] amounted to 0.44; in the assay listed under Homo sapiens [2], 1.5; in the assay filed under Homo sapiens [4] it was 23. Besides, the Ki is 3200 nM in [3]; 210 nM at D(3) dopamine receptor; 320 nM in [7]; 260 nM on D(2) dopamine receptor [9]; 140 nM at D(2) dopamine receptor [10].

In [3], `O=C(CCCN1CCC(O)(c2ccc(Cl)cc2)CC1)c1ccc(F)cc1` [HALOPERIDOL] came in with a Ki of 7.2 nM.

As to `COc1cc(CCN2CCC(O)(c3ccc(Cl)cc3)CC2)ccc1OCCSSCCN`, the Ratio Ki in the assay filed under Homo sapiens [1] came to 2.7; in the assay listed under Homo sapiens [2] it was 0.26; in the assay filed under Homo sapiens [4], 0.73. For the same molecule, the Ki in assay [3] was 1100 nM; on D(3) dopamine receptor, 390 nM; in [7], 550 nM; at D(2) dopamine receptor [9], 1500 nM; at D(2) dopamine receptor [10], 1500 nM. Also, the inhibition was 70 to 95% in assay [12]; 82% with HEK-293T [17]; 72% with HEK-293T [13]; “Dose-dependent effect” in [6]; 60 to 85% in assay [16].
